Results: PubChem BioAssay
Records with an inconclusive call do not appear.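 The calls were made as follows, unless noted: active = growth inhibition above 25% in both replicates, a cutoff set 3 SD above the mean; inconclusive = above 25% in only one replicate; inactive = the rest.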

Assays:
[1] = S. cerevisiae growth inhibition in permissive medium (OD615), pilot counter-assay for S. cerevisiae lifespan shortening project, permissive growth control (AID 705); conditions: OD615, 24 h, at 10 µM, stronger effect = higher value
Outline: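 System: S. cerevisiae with engineered DeaD lifespan system / Measured by: absorbance (optical density) at 615 nm / Read-out: reduction in yeast growth (OD615) / Times: 4 h cell pre-growth, 24 h exposure at 30 °C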

[2] = S. cerevisiae growth inhibition in restrictive medium, OD615, pilot screen, restrictive growth control, yeast lifespan reduction project (AID 706;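 active = growth inhibition above a set limit, 3 SD over mean compound inhibition, in both replicates, cut at about 43% in these data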;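 also: modified DeaD lifespan yeast strain shifted to restrictive glucose medium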); conditions: OD615, 48 h, at 10 µM, stronger effect = higher value
Outline: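 System: Engineered S. cerevisiae DeaD strain | Buffer or medium: Glucose-based CSMM-D restrictive medium | Schedule: 4 h pre-incubation, 48 h exposure at 30 °C | Technique: Optical density at 615 nm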

[3] = doxorubicin toxicity protection in MRP-1 cells – H69AR cells, CellTiter-Glo, duplicate, MRP-1 activator project, pilot screen (AID 807;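 active = viability increase at or above a cutoff of the median across tested compounds plus 3 SD, cut at about 8.5% in these data, passing the limit was not always enough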;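 also: compound pretreatment 18-22 h then 72 h combined with doxorubicin; 0% = doxorubicin alone and 100% = vehicle without doxorubicin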); conditions: H69AR viability with doxorubicin, CellTiter-Glo luminescence; at 10 µM; stronger effect = higher value
[4] = viability of HCT116 without oncogenic beta-catenin – human colon tumor cells, pilot screen (AID 823;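 active = cell viability at or below a set limit in both duplicate runs, the limit being the all-compound median minus 4 SD, cut at about 23% in these data, passing the limit was not always enough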;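 also: 0% = wells killed by 20 µM Hyamine and 100% = untreated DMSO cell wells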); conditions: HCT116 beta-catenin knockout viability, CellTiter-Glo, 60 h; at 10 µM; stronger effect = lower value
[5] = viability of PTEN-null HCT116 cells – cell-based, HCT116 clonal line, CellTiter-Glo, pilot screen (AID 824;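 active = viability at or below 27.92% in each of two runs, the all-compound median minus 4 SD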;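 also: 0% = 20 µM Hyamine control and 100% = vehicle cell control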); conditions: HCT116 PTEN-deleted viability, 60 h, at 10 µM, stronger effect = lower value
[6] = RAM pathway blockade in budding yeast – dse1pr::URA3 reporter, 5-FOA selection, pilot screen (AID 869;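 active = inhibition over a set limit, the all-compound mean plus 3 SD, in both replicate runs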;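 also: 0% = DMSO wells with no growth and 100% = 10 µM 1-NA-PP1 with full growth; RAM network block rescues cells from 5-FOA so hits raise OD615 growth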); conditions: S. cerevisiae dse1pr::URA3 5-FOA growth, OD615, 2 d; at 10 µM; stronger effect = higher value; strain carries analog-sensitive mutant Cbk1 kinase
[7] = RAM signaling pathway blockade in yeast – S. cerevisiae, Pdr1DBD-CYC8 efflux-inhibited sensitized strain, primary screen (AID 1298;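 active = RAM network inhibition above 8.4% in each of two replicates, 3 SD over the compound average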;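 also: 0% = DMSO untreated cells without growth and 100% = 10 µM 1-NA-PP1 full growth; higher means more yeast growth rescued from 5-FOA killing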); conditions: S. cerevisiae cbk1-as DSE1-URA3 strain, 5-FOA growth OD615, 2 d; at 50 µM; stronger effect = higher value

COc1cccc(C2NC(=O)NC(C)=C2C(=O)Nc2cc(OC)ccc2OC)c1 (configuration not stated)
inactive: growth inhibition [1] -7.14% | growth inhibition [2] 0.605% | viability increase [3] -0.51% | viability [4] 95.2% | viability [5] 94.9% | inhibition [6] 1.15% | RAM network inhibition [7] 5.92%

CCCCC(=O)Nc1nc(C)c(C(C)=O)s1
inactive: growth inhibition [1] -13.3% | growth inhibition [2] -2.2% | viability increase [3] 0.48% | viability [4] 98.8% | viability [5] 88.7% | inhibition [6] 1.14% | RAM network inhibition [7] -1%

COc1ccc(N(CC(=O)N2CCN(c3ccccc3)CC2)S(=O)(=O)c2c(C)noc2C)cc1
inactive: growth inhibition [1] -9.29% | growth inhibition [2] -0.83% | viability increase [3] -4.48% | viability [4] 93.7% | viability [5] 85.6% | inhibition [6] 0.315% | RAM network inhibition [7] 3.7%

Cc1cc(NC(=O)CC(CN(C)S(=O)(=O)c2ccccc2)c2ccccc2)no1 (configuration not stated)
inactive: growth inhibition [1] -7.79% | growth inhibition [2] -20.5% | viability increase [3] -4.04% | viability [4] 89.7% | viability [5] 81.3% | inhibition [6] 1.59% | RAM network inhibition [7] 3.14%

Cc1ccccc1-n1nc2c(c1NC(=O)COc1ccc(Cl)cc1)CS(=O)C2 (configuration not stated)
inactive: growth inhibition [1] -5.57% | growth inhibition [2] -3.5% | viability increase [3] 0.22% | viability [4] 98.3% | viability [5] 92.6% | inhibition [6] 1.46% | RAM network inhibition [7] 1.42%

CCOc1ccc(-n2c(SCC(=O)Nc3ccc4c(c3)OCO4)nc3c(c2=O)SCC3)cc1
inactive: growth inhibition [1] 3.25% | growth inhibition [2] -5.91% | viability increase [3] -1.65% | viability [4] 92.5% | viability [5] 86.5% | inhibition [6] 1.83% | RAM network inhibition [7] 4.16%

COc1cccc(C2CC(c3ccc(Cl)cc3)n3nc(N)nc3N2)c1 (configuration not stated)
inactive: growth inhibition [1] -3.76% | growth inhibition [2] 1.46% | viability increase [3] 0.04% | viability [4] 100% | viability [5] 91.1% | inhibition [6] 1.63% | RAM network inhibition [7] 7.39%

Cc1ccc2c(c1)N(CCCC(=O)NCc1cccnc1)C(=O)CO2
inactive: growth inhibition [1] -13.3% | growth inhibition [2] -16.3% | viability increase [3] 0.96% | viability [4] 95.6% | viability [5] 99.1% | inhibition [6] -0.1% | RAM network inhibition [7] 0.98%

Cc1cc(C)nc(SCC(=O)Nc2ccc(S(=O)(=O)Nc3onc(C)c3C)cc2)n1
inactive: growth inhibition [1] -5.04% | growth inhibition [2] 14% | viability increase [3] 0.95% | viability [4] 109% | viability [5] 101% | inhibition [6] 0.88% | RAM network inhibition [7] -1.62%

CCN1C(=O)c2ccccc2S(=O)c2ccc(C(=O)N3CCCC3)cc21 (configuration not stated)
inactive: growth inhibition [1] -3.58% | growth inhibition [2] 3.54% | viability increase [3] -1.58% | viability [4] 93.3% | viability [5] 88.9% | inhibition [6] 1.16% | RAM network inhibition [7] -1.72%

Oc1[nH]c2ccccc2c1C=Nc1ccc2c(c1)OCO2
inactive: growth inhibition [1] -18.5% | growth inhibition [2] -9.39% | viability increase [3] -5.2% | viability [4] 75% | viability [5] 71.4% | inhibition [6] 1.74% | RAM network inhibition [7] 1.86%

COc1ccc(Nc2oc(COc3ccccc3F)nc2C#N)cc1
inactive: growth inhibition [1] -10.6% | growth inhibition [2] 11.6% | viability increase [3] -7.35% | viability [4] 51.3% | viability [5] 53.3% | inhibition [6] 2.25% | RAM network inhibition [7] 3.24%

CC1CCCN(C(=O)CNC(=O)Cn2ccc3ccccc3c2=O)C1 (configuration not stated)
inactive: growth inhibition [1] -10.8% | growth inhibition [2] -1.01% | viability increase [3] -1.73% | viability [4] 99.5% | viability [5] 94.5% | inhibition [6] 2.08% | RAM network inhibition [7] 2.25%

CC1CCCCN1c1nnc(NC(=O)Cn2c(=O)oc3ccccc32)s1 (configuration not stated)
inactive: growth inhibition [1] -4.21% | growth inhibition [2] -14.8% | viability increase [3] -1.54% | viability [4] 110% | viability [5] 97.8% | inhibition [6] -0.575% | RAM network inhibition [7] 4.48%

CC(CCCC(C)(C)O)NCCO (configuration not stated)
inactive: growth inhibition [1] -9.36% | growth inhibition [2] -4.3% | viability increase [3] 1.25% | viability [4] 102% | viability [5] 106% | inhibition [6] 2.67% | RAM network inhibition [7] -0.17%

O=C(c1ccc(CS(=O)(=O)c2ccc(Br)cc2)o1)N1CCOCC1
inactive: growth inhibition [1] -10.2% | growth inhibition [2] -12.6% | viability increase [3] -0.67% | viability [4] 104% | viability [5] 97.3% | inhibition [6] 2.23% | RAM network inhibition [7] 0.1%

Cc1nc2cc(-c3cccc(F)c3)nn2c(C)c1CCC(=O)NC(C)CCc1ccco1 (configuration not stated)
inactive: growth inhibition [1] -10.1% | growth inhibition [2] -2.46% | viability increase [3] -1.36% | viability [4] 69.7% | viability [5] 72.6% | inhibition [6] 0.955% | RAM network inhibition [7] 3.16%

N#Cc1cccc(NC(=O)NCCc2c[nH]c3ccccc23)c1
inactive: growth inhibition [1] -17.4% | growth inhibition [2] 1.5% | viability increase [3] -4.55% | viability [4] 93.1% | viability [5] 90.2% | inhibition [6] -0.125% | RAM network inhibition [7] 4.4%

CC(C)CCNC(=O)C1C2C=CC3(CN(Cc4ccccc4Cl)C(=O)C13)O2 (configuration not stated)
inactive: growth inhibition [1] -8.87% | growth inhibition [2] -13.5% | viability increase [3] -3.35% | viability [4] 103% | viability [5] 98.3% | inhibition [6] 0.82% | RAM network inhibition [7] 8.03%

CSCC[C@@H](C(=O)O)N1Cc2ccccc2C1=O
inactive: growth inhibition [1] 7.93% | growth inhibition [2] 6.17% | viability increase [3] 0% | viability [4] 105% | viability [5] 103% | inhibition [6] 1.69% | RAM network inhibition [7] -0.16%

CC(C)CC(=O)Nc1c2c(nn1-c1ccc(F)cc1)CSC2
inactive: growth inhibition [1] -13.9% | growth inhibition [2] -14.5% | viability increase [3] -1.7% | viability [4] 91.1% | viability [5] 90.9% | inhibition [6] 1.46% | RAM network inhibition [7] 5.43%

CCc1cccc(OCCCCNCCOC)c1
inactive: growth inhibition [1] -2.16% | growth inhibition [2] -11.6% | viability increase [3] -0.86% | viability [4] 89.1% | viability [5] 99.3% | inhibition [6] 2.08% | RAM network inhibition [7] -0.32%

COc1cccc(-c2nnc(NC(=O)C3CCCCC3)o2)c1
inactive: growth inhibition [1] -14% | growth inhibition [2] -2.06% | viability increase [3] -3.8% | viability [4] 83.5% | viability [5] 85.7% | inhibition [6] 1.85% | RAM network inhibition [7] 1.88%

CCO/C=N/c1c(C#N)c(CC#N)nn1-c1ccccc1
inactive: growth inhibition [1] -13.5% | growth inhibition [2] 2.31% | viability increase [3] -1.36% | viability [4] 94.6% | inhibition [6] 2.31% | RAM network inhibition [7] 1.41%
